# Experiments:
# [1] = tested on: Human immunodeficiency virus 1; test: Antiviral activity against […] HIV1 harboring 103N, 181C mutant infected in human MT4 cells assessed as inhibition of virus-induced cytopathogenicity after 4 days by MTT assay; assay type: functional, organism-based; conditions: Human immunodeficiency virus 1, MT4, 96 h
# Outline: (§1)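 MT-4 cells grown at 37 °C, 5% CO2 in RPMI-1640 with 10% FCS, penicillin and streptomycin. Compounds taken up in DMSO at […] (stock), then diluted in medium. 1 × 10^4 cells per well with serial compound dilutions, then HIV-1 inoculum sized to give complete cytopathogenicity by day 4. Viability read by MTT. […] Mean of three independent determinations.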
# [2] = tested on: Human immunodeficiency virus 1; test: Antiviral activity against […] HIV1 harboring Y181C mutant infected in human MT4 cells assessed as inhibition of virus-induced cytopathogenicity after 4 days by MTT assay; assay type: functional, organism-based; conditions: Human immunodeficiency virus 1, MT4, 96 h; outline: as §1
# [3] = tested on: Human immunodeficiency virus 1; test: Antiviral activity against zidovudine-resistant HIV1 harboring RT 67N, 70R, 215F, 219Q mutant infected in human MT4 cells assessed as inhibition of virus-induced cytopathogenicity after 4 days by MTT assay; assay type: functional, organism-based; conditions: Human immunodeficiency virus 1, MT4, 96 h; outline: as §1
# [4] = tested on: Human immunodeficiency virus 1; test: Antiviral activity against 6-[(3,5-Dimethylphenyl)fluoromethyl]-5-ethyl-1-{[[4-(3-hydroxyprop-1-ynyl)benzyl]oxy]methyl}pyrimidine-2,4(1H,3H)-dione-resistant HIV1 harboring RT 106I, 181C mutant infected in human MT4 cells assessed as inhibition of virus-induced cytopathogenicity after 4 days by MTT assay; assay type: functional, organism-based; conditions: Human immunodeficiency virus 1, MT4; outline: as §1
# [5] = tested on: Human immunodeficiency virus 1; test: Antiviral activity against MC1220-resistant HIV1 harboring RT 100I, 179D, 181C mutant infected in human MT4 cells assessed as inhibition of virus-induced cytopathogenicity after 4 days by MTT assay; assay type: functional, organism-based; conditions: Human immunodeficiency virus 1, MT4, 96 h; outline: as §1
# [6] = tested on: Human immunodeficiency virus 1; test: Antiviral activity against efavirenz-resistant HIV1 harboring RT 100I, 103R, 179D, 225H mutant infected in human MT4 cells assessed as inhibition of virus-induced cytopathogenicity after 4 days by MTT assay; assay type: functional, organism-based; conditions: Human immunodeficiency virus 1, MT4; outline: as §1
# [7] = tested on: Human immunodeficiency virus 1; test: Antiviral activity against TMC125-resistant HIV1 harboring RT 109M, 138K, 190E mutant infected in human MT4 cells assessed as inhibition of virus-induced cytopathogenicity after 4 days by MTT assay; assay type: functional, organism-based; conditions: Human immunodeficiency virus 1, MT4, 96 h; outline: as §1
# [8] = tested on: Human immunodeficiency virus 1; test: Antiviral activity against MDR-resistant HIV1 harboring 41L, 74V, 106A, 215Y mutant infected in human MT4 cells assessed as inhibition of virus-induced cytopathogenicity after 4 days by MTT assay; assay type: functional, organism-based; conditions: Human immunodeficiency virus 1, MT4, 96 h; outline: as §1
# [9] = tested on: Human immunodeficiency virus 1; test: Antiviral activity against TMC120-resistant HIV1 harboring RT 100I, 138G mutant infected in human MT4 cells assessed as inhibition of virus-induced cytopathogenicity after 4 days by MTT assay; assay type: functional, organism-based; conditions: Human immunodeficiency virus 1, MT4, 96 h; outline: as §1
# [10] = tested on: Human immunodeficiency virus 1; test: Antiviral activity against saquinavir-resistant HIV1 infected in human MT4 cells assessed as inhibition of virus-induced cytopathogenicity after 4 days by MTT assay; assay type: functional, organism-based; conditions: Human immunodeficiency virus 1, MT4, 96 h; outline: as §1
# [11] = Cytotoxicity against human MT4 cells after 96 hrs by MTT assay; assay type: cell-based
# Outline: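 Serial compound dilutions (from DMSO stocks at […]) are added, then cells are held 96 h at 37 °C in humidified 5% CO2. Viability is read by MTT. The value is the concentration reducing proliferation by 50%, as the mean of three independent determinations, run in parallel with the antiviral assays.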
# [12] = tested on: Human immunodeficiency virus 1; test: Antiviral activity against wild type HIV1 3B infected in human MT4 cells assessed as inhibition of virus-induced cytopathogenicity after 4 days by MTT assay; assay type: functional, organism-based; conditions: Human immunodeficiency virus 1, 3B, MT4, 96 h; outline: as §1
# [13] = tested on: Human immunodeficiency virus 1; test: Antiviral activity against HIV1 CRF02 infected in human dendritic cells assessed as inhibition of p24 in supernatants; conditions: Human immunodeficiency virus 1, CRF02, dendritic cells
# [14] = tested on: Human immunodeficiency virus 1; test: Antiviral activity against HIV1 W5269 infected in human dendritic cells assessed as inhibition of p24 production; conditions: Human immunodeficiency virus 1, W5269, dendritic cells
# [15] = tested on: Human immunodeficiency virus 1; test: Antiviral activity against HIV1 MP634 infected in human dendritic cells assessed as inhibition of p24 in supernatants; conditions: Human immunodeficiency virus 1, MP634, dendritic cells
# [16] = tested on: Human immunodeficiency virus 1; test: Antiviral activity against HIV1 MP1033 infected in human dendritic cells assessed as inhibition of p24; conditions: Human immunodeficiency virus 1, MP1033, dendritic cells
# [17] = tested on: Human immunodeficiency virus 1; test: Antiviral activity against NRTI-resistant HIV1 MP1315 infected in human dendritic cells assessed as inhibition of p24 in supernatants; conditions: Human immunodeficiency virus 1, MP1315, dendritic cells
# [18] = tested on: Human immunodeficiency virus 1; test: Antiviral activity against HIV1 MP1308 infected in human dendritic cells assessed as inhibition of p24; conditions: Human immunodeficiency virus 1, MP1308, dendritic cells
# [19] = tested on: Human immunodeficiency virus 1; test: Antiviral activity against HIV1 CRF01 infected in human dendritic cells assessed as inhibition of p24 in supernatants; conditions: Human immunodeficiency virus 1, CRF01, dendritic cells
# [20] = tested on: Human immunodeficiency virus 1; test: Antiviral activity against HIV1 MP411 infected in human dendritic cells assessed as inhibition of p24 in supernatants; conditions: Human immunodeficiency virus 1, MP411, dendritic cells
# [21] = Cytotoxicity against human MT4 cells after 40 days by MTT assay; assay type: cell-based
# Outline: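 Mock-infected MT-4 cells at 1 × 10^5 cells/mL, 37 °C, with various compound concentrations for 40 days. One-tenth of the culture is moved every 3−4 days into fresh drug-containing medium at low density to keep growth exponential. Viability is read by MTT at each passage. The value is the maximum concentration still allowing exponential proliferation, as the mean of three determinations.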
# [22] = tested on: Human immunodeficiency virus 1; test: Antiviral activity against HIV1 MP582 infected in human dendritic cells assessed as inhibition of p24 production; conditions: Human immunodeficiency virus 1, MP582, dendritic cells
# [23] = tested on: Human immunodeficiency virus 1; test: Antiviral activity against HIV1 infected in human MT4 cells assessed as lowest compound concentration required to irreversibly knock out vial multiplication treated 4 hrs after infection measured after 40 days by MTT assay; assay type: functional
# Outline: (§2)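 HIV-1-infected MT-4 cells at high MOI (5−10 CCID50/cell) in 40-day assays. Compound is given continuously (chronic), for only the first 4 h after infection, or for 4 h immediately before infection. Cells are resuspended at 10^5 cells/mL every 4 days. The value is the lowest concentration that irreversibly knocks out HIV-1 multiplication, as the mean of three independent determinations.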
# [24] = tested on: Human immunodeficiency virus 1; test: Antiviral activity against HIV1 infected in human MT4 cells assessed as lowest compound concentration required to irreversibly knock out vial multiplication treated by chronic treatment measured after 40 days by MTT assay; assay type: functional; outline: as §2
# [25] = tested on: Human immunodeficiency virus 1; test: Antiviral activity against HIV1 infected in human MT4 cells assessed as lowest compound concentration required to irreversibly knock out vial multiplication treated 4 hrs before infection measured after 40 days by MTT assay; assay type: functional; outline: as §2
SMILES,EC50 [1] [nM],EC50 [2] [nM],EC50 [3] [nM],EC50 [4] [nM],EC50 [5] [nM],EC50 [6] [nM],EC50 [7] [nM],EC50 [8] [nM],EC50 [9] [nM],EC50 [10] [nM],CC50 at 96 h [11] [nM],EC50 [12] [nM],also measured
Cc1cc(C#N)cc(C)c1Oc1nc(Nc2ccc(C#N)cc2)nc(N)c1Br [ETRAVIRINE],10,10,1,100,30,300,200,1,70,–,–,–,–
CCc1c(C(F)c2cc(C)cc(C)c2)n(COCc2ccc(C#CC=O)cc2)c(=O)[nH]c1=O (stereo not given),14000,400,100,–,–,2400,–,2300,–,5200,27000,80,–
O=C1Nc2ccc(Cl)cc2[C@@](C#CC2CC2)(C(F)(F)F)O1 [EFAVIRENZ],80,–,2,60,100,6000,7000,4,90,–,–,–,EC99 [13]: 0.01 µM; EC99 [14]: 0.01 µM; EC99 [15]: 0.01 µM; EC99 [16]: 0.01 µM; EC99 [17]: ≤ 0.0001 µM; EC99 [18]: 0.01 µM; EC99 [19]: 0.01 µM
CCc1c(C(F)c2cc(C)cc(C)c2)[nH]c(=O)n(COCc2ccc(I)cc2)c1=O (stereo not given),> 100000,> 100000,11000,–,–,> 100000,–,> 100000,–,23000,> 100000,9000,–
Cc1c(C(C)c2c(F)cccc2F)nc(N(C)C)[nH]c1=O (stereo not given),> 20000,800,4,700,3000,2000,3000,10,2000,10,≥ 100000,2,EC99 [13]: 0.01 µM; EC99 [20]: 0.01 µM; EC99 [14]: 0.01 µM; EC99 [15]: 0.1 µM; EC99 [16]: 0.01 µM; MNTC at 960 h [21]: 30 µM; EC99 [22]: 0.001 µM; Activity [23]: <5 µM; EC99 [17]: ≤ 0.0001 µM; Activity [24]: <0.1 µM; Activity [25]: <5 µM; EC99 [18]: 0.01 µM; EC99 [19]: 0.001 µM
CCOCn1c(C(F)c2cc(C)cc(C)c2)c(CC)c(=O)[nH]c1=O (stereo not given),2000,300,40,–,–,6000,–,–,–,9000,85000,5,–
CCc1c(C(F)c2cc(C)cc(C)c2)n(COCc2ccc(I)cc2)c(=O)[nH]c1=O (stereo not given),2000,200,300,–,–,1400,–,1500,–,1200,43000,400,–
